Results published in ChEMBL document CHEMBL5096209, “Structure-Activity Studies of 3,9-Diazaspiro[5.5]undecane-Based γ-Aminobutyric Acid Type A Receptor Antagonists with Immunomodulatory Effect” (J Med Chem, 2021).

Columns and labels:
[1] = target: T1, Gamma-aminobutyric acid receptor subunit alpha-4/beta-1/delta (Homo sapiens, UniProt O14764+P18505+P48169); experiment: Antagonist activity at recombinant human alpha4beta1delta GABAA receptor expressed in HEK293 Flp-In cells by FMP assay; format: cell-based, Flp-In-293
Outline: (§1)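 HEK293 Flp-In cells stably expressing human δ subunit, transiently transfected with human α and β subunits (1:1) to form αβδ receptors. Read-out is the FLIPR membrane potential dye ΔRFU, baseline to peak/plateau, with GABA EC80 as agonist. Four-parameter fit of concentration–inhibition curves gives IC50, from at least three independent experiments.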

[2] = target: T2, GABA-A receptor; alpha-1/beta-2/gamma-2 (Homo sapiens, UniProt P14867+P18507+P47870); experiment: Antagonist activity at human alpha1beta2gamma2 GABAA receptor expressed in HEK by FMP assay; format: cell-based
T2 sequence (P14867 whole entry): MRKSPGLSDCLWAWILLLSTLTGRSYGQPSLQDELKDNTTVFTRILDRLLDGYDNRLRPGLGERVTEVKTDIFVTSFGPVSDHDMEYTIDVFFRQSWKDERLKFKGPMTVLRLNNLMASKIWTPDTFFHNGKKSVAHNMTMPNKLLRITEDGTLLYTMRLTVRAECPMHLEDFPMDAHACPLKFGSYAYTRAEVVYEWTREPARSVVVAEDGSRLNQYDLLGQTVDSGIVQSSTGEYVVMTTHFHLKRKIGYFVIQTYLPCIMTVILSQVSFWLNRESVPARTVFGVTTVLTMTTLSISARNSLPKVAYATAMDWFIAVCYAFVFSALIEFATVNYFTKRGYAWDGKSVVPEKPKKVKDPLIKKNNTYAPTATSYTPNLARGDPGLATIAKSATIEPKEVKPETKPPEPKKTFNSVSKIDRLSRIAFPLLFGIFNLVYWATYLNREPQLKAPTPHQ
T2 sequence (P47870 whole entry): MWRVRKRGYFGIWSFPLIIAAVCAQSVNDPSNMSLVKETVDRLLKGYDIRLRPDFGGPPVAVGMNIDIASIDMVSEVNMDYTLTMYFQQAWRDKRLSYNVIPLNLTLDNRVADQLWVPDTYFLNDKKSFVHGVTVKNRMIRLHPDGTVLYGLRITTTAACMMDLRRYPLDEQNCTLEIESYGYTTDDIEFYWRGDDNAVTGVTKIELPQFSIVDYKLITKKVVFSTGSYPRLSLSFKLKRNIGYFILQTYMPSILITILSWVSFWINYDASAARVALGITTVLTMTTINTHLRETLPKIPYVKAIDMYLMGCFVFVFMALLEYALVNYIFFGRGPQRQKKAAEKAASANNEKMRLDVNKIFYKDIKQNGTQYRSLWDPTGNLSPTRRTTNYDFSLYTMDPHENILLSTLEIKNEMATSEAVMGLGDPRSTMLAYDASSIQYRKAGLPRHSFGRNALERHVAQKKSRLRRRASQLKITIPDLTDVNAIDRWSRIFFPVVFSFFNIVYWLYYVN
T2 sequence (P18507 whole entry): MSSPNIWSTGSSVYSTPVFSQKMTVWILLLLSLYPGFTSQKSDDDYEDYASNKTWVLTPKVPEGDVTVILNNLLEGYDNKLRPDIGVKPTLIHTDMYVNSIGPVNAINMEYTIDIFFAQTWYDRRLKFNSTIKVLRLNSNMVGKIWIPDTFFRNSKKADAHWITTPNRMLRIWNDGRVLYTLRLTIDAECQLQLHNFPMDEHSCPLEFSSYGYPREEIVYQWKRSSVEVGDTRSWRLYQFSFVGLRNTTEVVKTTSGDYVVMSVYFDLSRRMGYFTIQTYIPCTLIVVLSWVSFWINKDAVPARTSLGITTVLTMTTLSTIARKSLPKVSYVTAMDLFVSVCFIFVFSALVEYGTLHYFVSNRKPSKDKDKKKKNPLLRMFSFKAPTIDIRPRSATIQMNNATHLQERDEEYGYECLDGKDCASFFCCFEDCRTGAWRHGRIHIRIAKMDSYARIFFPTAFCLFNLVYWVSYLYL
Outline: (§2)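 Human αβγ2 receptors in HEK293 cells: α1β2γ2 stably expressed, other αβγ2 subtypes transiently transfected into HEK293 Flp-In background cells (α:β:γ 1:1:2). FLIPR membrane potential assay with ΔRFU baseline to peak/plateau and GABA EC80 as agonist. IC50 from a four-parameter fit, at least three independent experiments.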

[3] = Antagonist activity at human alpha6beta2delta GABAA receptor expressed in HEK293 Flp-In cells by FMP assay; format: cell-based, Flp-In-293; outline: as §1
[4] = target: T1, Gamma-aminobutyric acid receptor subunit alpha-4/beta-1/delta; experiment: Antagonist activity at human alpha4beta1delta GABAA receptor expressed in HEK293 Flp-In cells by FMP assay; format: cell-based, Flp-In-293; outline: as §1
[5] = target: T3, Gamma-aminobutyric acid receptor subunit alpha-5/beta-2/gamma-2 (Homo sapiens, UniProt P18507+P31644+P47870); experiment: Antagonist activity at human alpha5beta2gamma2 GABAA receptor expressed in HEK293 cells by FMP assay; format: cell-based; outline: as §2
T3 sequence (P47870 whole entry): T2 sequence (P47870 whole entry)
T3 sequence (P18507 whole entry): T2 sequence (P18507 whole entry)
T3 sequence (P31644 whole entry): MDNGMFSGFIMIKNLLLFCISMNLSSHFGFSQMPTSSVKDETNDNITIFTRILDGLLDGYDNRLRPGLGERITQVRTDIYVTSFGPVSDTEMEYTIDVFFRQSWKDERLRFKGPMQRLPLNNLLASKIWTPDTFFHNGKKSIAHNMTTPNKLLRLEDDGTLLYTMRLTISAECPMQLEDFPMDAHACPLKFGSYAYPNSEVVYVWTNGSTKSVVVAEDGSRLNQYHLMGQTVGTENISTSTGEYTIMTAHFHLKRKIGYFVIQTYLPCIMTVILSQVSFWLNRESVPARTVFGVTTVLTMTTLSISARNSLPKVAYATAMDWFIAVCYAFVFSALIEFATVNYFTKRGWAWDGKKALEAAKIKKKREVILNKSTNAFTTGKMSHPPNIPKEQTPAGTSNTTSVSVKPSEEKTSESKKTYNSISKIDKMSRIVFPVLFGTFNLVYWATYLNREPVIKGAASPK

[6] = Homo sapiens, Flp-In-293, read-out: pIC50 (converted)

T1 sequence (P48169 whole entry): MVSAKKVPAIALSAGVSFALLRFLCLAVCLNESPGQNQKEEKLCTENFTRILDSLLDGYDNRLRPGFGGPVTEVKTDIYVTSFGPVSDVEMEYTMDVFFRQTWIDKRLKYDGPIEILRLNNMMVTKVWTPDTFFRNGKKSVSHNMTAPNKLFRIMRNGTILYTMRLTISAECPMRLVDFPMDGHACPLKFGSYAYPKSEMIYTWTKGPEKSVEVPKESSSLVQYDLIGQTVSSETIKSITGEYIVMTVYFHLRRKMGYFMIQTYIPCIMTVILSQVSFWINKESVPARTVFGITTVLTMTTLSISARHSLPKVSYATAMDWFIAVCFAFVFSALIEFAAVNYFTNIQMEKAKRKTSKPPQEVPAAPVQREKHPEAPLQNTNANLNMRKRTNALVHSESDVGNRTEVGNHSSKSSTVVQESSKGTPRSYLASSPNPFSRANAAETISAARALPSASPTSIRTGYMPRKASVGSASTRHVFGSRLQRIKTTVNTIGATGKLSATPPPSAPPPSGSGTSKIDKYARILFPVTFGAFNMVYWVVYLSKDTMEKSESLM
T1 sequence (O14764 whole entry): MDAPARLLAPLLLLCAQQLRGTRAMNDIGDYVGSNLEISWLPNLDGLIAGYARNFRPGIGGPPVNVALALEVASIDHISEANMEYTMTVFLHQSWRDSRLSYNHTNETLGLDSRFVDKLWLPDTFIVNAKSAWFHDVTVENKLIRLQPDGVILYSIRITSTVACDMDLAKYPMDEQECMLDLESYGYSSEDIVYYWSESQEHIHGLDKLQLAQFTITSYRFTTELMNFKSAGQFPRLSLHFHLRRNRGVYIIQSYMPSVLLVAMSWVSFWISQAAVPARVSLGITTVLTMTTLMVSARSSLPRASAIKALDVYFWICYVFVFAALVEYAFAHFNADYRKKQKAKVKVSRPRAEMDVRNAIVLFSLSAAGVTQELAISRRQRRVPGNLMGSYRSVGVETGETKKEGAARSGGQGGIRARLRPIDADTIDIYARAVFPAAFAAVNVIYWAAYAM
T1 sequence (P18505 whole entry): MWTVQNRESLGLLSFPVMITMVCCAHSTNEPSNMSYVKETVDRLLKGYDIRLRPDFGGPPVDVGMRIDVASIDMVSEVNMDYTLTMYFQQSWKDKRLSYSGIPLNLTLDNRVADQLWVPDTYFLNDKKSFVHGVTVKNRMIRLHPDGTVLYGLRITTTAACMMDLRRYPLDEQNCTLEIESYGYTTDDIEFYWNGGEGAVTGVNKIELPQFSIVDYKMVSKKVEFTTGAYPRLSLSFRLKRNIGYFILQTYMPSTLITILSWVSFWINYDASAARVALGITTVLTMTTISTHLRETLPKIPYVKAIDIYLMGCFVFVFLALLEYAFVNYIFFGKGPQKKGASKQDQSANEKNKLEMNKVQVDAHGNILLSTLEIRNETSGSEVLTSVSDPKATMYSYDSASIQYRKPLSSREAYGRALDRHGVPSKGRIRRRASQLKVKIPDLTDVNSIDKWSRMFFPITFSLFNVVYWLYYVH

| IC50 [1] | IC50 ([1]; read-out: pIC50 (converted)) | IC50 [2] | IC50 ([2]; read-out: pIC50 (converted)) | IC50 [3, 6] | IC50 ([3]; flp-in-293) | IC50 [4] | IC50 ([4]; read-out: pIC50 (converted)) | IC50 [5] | IC50 ([5]; read-out: pIC50 (converted)) | Compound |
| --- | --- | --- | --- | --- | --- | --- | --- | --- | --- | --- |
| 88 nM | 87.1 nM | 790 nM | 794 nM |  |  |  |  |  |  | O=C(Nc1cccc(C(=O)N2CCC3(CCNCC3)CC2)c1)c1cccs1 |
|  |  |  |  | 1910 nM | 1950 nM | 195 nM | 182 nM | 540 nM | 537 nM | Cc1cccc(C(=O)N2CCC3(CCNCC3)CC2)c1 |
| 1030 nM | 1020 nM | 4960 nM | 5010 nM |  |  |  |  |  |  | CC(=O)Nc1cccc(C(=O)N2CCC3(CCNCC3)CC2)c1 |
|  |  |  |  | 8710 nM | 8870 nM | 1280 nM | 1260 nM | 1500 nM | 1450 nM | Cc1ccc(C(=O)N2CCC3(CCNCC3)CC2)cc1 |
